Results from ChEMBL document CHEMBL4196021, “Targeting G-quadruplex DNA structures in the telomere and oncogene promoter regions by benzimidazole‒carbazole ligands” (Eur J Med Chem, 2018).
The source made the active and inactive calls. The rule behind the calls is not given here.

How the values were obtained:
[1] = test system: Quadruplex DNA; assay: Binding affinity to human c-Kit1 G-quadruplex DNA at 0.6 uM after 5 mins in presence of KCl by fluorescence spectroscopic method; format: nucleic-acid assay
Summary of the method: (§1)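 Fluorescence titration at 25 °C with 0.6 µM ligand in 10 mM Tris-HCl pH 7.4, 100 mM KCl, 0.1 mM EDTA. Preformed G4 DNA was added stepwise, with 5 min incubation before each spectrum. Excitation 330 nm; emission 350–550 nm, slit 5 nm.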

[2] = test system: Quadruplex DNA; assay: Binding affinity to human c-Myc G-quadruplex DNA at 0.6 uM after 5 mins in presence of KCl by fluorescence spectroscopic method; format: nucleic-acid assay; summary of the method: as §1
[3] = test system: Quadruplex DNA; assay: Binding affinity to human telomeric G-quadruplex DNA at 0.6 uM after 5 mins in presence of KCl by fluorescence spectroscopic method; format: nucleic-acid assay; summary of the method: as §1
[4] = test system: Quadruplex DNA; assay: Binding affinity to human c-Kit2 G-quadruplex DNA at 0.6 uM after 5 mins in presence of KCl by fluorescence spectroscopic method; format: nucleic-acid assay; summary of the method: as §1
[5] = test system: Quadruplex DNA; assay: Binding affinity to human VEGF G-quadruplex DNA at 0.6 uM after 5 mins in presence of KCl by fluorescence spectroscopic method; format: nucleic-acid assay; summary of the method: as §1
[6] = test system: Quadruplex DNA; assay: Induction of conformational changes in human telomeric G-quadruplex DNA assessed as inversion from potassium ion stabilized hybrid type mixed parallel/antiparallel G-quadruplex to stable telomere parallel-stranded G-quadruplex after 5 mins in presence of KCl by CD spectroscopic method; format: nucleic-acid assay
Summary of the method: (§2)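 CD spectra of 5 µM G4 DNA in 10 mM Tris-HCl pH 7.4, 100 mM KCl, 0.1 mM EDTA, with or without ligand. Mixtures were heated 95 °C for 5 min and slowly cooled to room temperature. Recorded 200–400 nm at 25 °C, 100 nm/min, 2 s response, 1 cm cell; average of three scans.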

[7] = test system: Quadruplex DNA; assay: Induction of conformational changes in human Bcl2 G-quadruplex DNA assessed as inversion from potassium ion stabilized hybrid type mixed parallel/antiparallel G-quadruplex to stable telomere parallel-stranded G-quadruplex after 5 mins in presence of KCl by CD spectroscopic method; format: nucleic-acid assay; summary of the method: as §2
[8] = test system: Quadruplex DNA; assay: Binding affinity to human c-Myc G-quadruplex DNA assessed as stabilization of parallel stranded topology after 5 mins in presence of KCl by CD spectroscopic method; format: nucleic-acid assay; summary of the method: as §2
[9] = test system: Quadruplex DNA; assay: Binding affinity to human VEGF G-quadruplex DNA assessed as stabilization of parallel stranded topology after 5 mins in presence of KCl by CD spectroscopic method; format: nucleic-acid assay; summary of the method: as §2
[10] = target: Quadruplex DNA; assay: Displacement of thiazole orange from human telomeric G-quadruplex DNA after 5 mins in presence of KCl by fluorescence assay; format: nucleic-acid assay
Summary of the method: (§3)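 Thiazole orange displacement from a G4 DNA–TO complex (1 µM TO + 0.5 µM G4 DNA) in 10 mM Tris-HCl pH 7.4, 100 mM KCl, 0.1 mM EDTA. Ligand was added in increasing steps, with 5 min incubation each. Fluorescence read at ex 501/em 531 nm; % displacement = 100 − (Ft/F0 × 100). DC50 is the ligand concentration giving 50% displacement, read from plots; average of two independent experiments.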

[11] = target: Quadruplex DNA; assay: Displacement of thiazole orange from human Bcl2 G-quadruplex DNA after 5 mins in presence of KCl by fluorescence assay; format: nucleic-acid assay; summary of the method: as §3
[12] = target: Quadruplex DNA; assay: Displacement of thiazole orange from human VEGF G-quadruplex DNA after 5 mins in presence of KCl by fluorescence assay; format: nucleic-acid assay; summary of the method: as §3
[13] = test system: Calf thymus DNA; assay: Displacement of thiazole orange from calf thymus duplex DNA after 5 mins in presence of KCl by fluorescence assay; format: nucleic-acid assay, Bos taurus
[14] = test system: Quadruplex DNA; assay: Binding affinity to human telomeric G-quadruplex DNA assessed as change in melting temperature in presence of KCl by CD spectroscopic method; format: nucleic-acid assay
Summary of the method: (§4)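 CD melting of 5 µM G4 DNA in 10 mM Tris-HCl pH 7.4, 25 mM KCl, 0.1 mM EDTA. Ligand was present during folding (heating, slow cooling). Spectra 200–400 nm over 20–96 °C in 2 °C steps, buffer blank subtracted. Tm was taken from normalized ellipticity at the positive maximum (262 nm for promoter G4s). ΔTm = ligand-bound minus DNA alone; average of two independent experiments.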

[15] = test system: Quadruplex DNA; assay: Binding affinity to human Bcl2 G-quadruplex DNA assessed as change in melting temperature in presence of KCl by CD spectroscopic method; format: nucleic-acid assay; summary of the method: as §4
[16] = test system: Quadruplex DNA; assay: Binding affinity to human c-Kit1 G-quadruplex DNA assessed as change in melting temperature in presence of KCl by CD spectroscopic method; format: nucleic-acid assay; summary of the method: as §4
[17] = test system: Quadruplex DNA; assay: Binding affinity to human c-Kit2 G-quadruplex DNA assessed as change in melting temperature in presence of KCl by CD spectroscopic method; format: nucleic-acid assay; summary of the method: as §4
[18] = target: Telomerase reverse transcriptase (Homo sapiens, UniProt O14746); assay: Inhibition of telomerase (unknown origin) by TRAP-LIG assay
Summary of the method: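 Telomerase activity measured by modified TRAP-LIG assay across ligand concentrations of 0.01 to 2 µM (11 levels). Positive and negative controls included. Inhibition was judged from the intensity and number of telomeric ladder bands.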

[19] = test system: Quadruplex DNA; assay: Stabilization of c-Myc G-quadruplex DNA in human HeLa cells assessed as decrease in c-Myc mRNA level at 5 uM after 24 hrs by RT-PCR method relative to control; format: cell-based; design: scale not given: the % may be the effect or the level left
Summary of the method: (§5)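 HeLa cells exposed to increasing ligand concentrations (5 and 10 µM named) for 24 h, with DMSO-treated cells as control. Total RNA was extracted with TRI reagent and DNase I-treated. c-MYC and VEGF transcripts were quantified by qRT-PCR, normalized to GAPDH, and expressed as relative fold change.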

[20] = test system: Quadruplex DNA; assay: Stabilization of c-Myc G-quadruplex DNA in human HeLa cells assessed as decrease in c-Myc mRNA level at 10 uM after 24 hrs by RT-PCR method relative to control; format: cell-based; design: scale not given: the % may be the effect or the level left; summary of the method: as §5
[21] = test system: Quadruplex DNA; assay: Stabilization of c-Myc G-quadruplex DNA in human HeLa cells assessed as decrease in c-Myc mRNA level after 24 hrs by RT-PCR method; format: cell-based; summary of the method: as §5
[22] = test system: Quadruplex DNA; assay: Stabilization of VEGF G-quadruplex DNA in human HeLa cells assessed as decrease in VEGF mRNA level after 24 hrs by RT-PCR method; format: cell-based; summary of the method: as §5
[23] = test system: Quadruplex DNA; assay: Stabilization of VEGF G-quadruplex DNA in human HeLa cells assessed as decrease in VEGF mRNA level at 10 uM after 24 hrs by RT-PCR method relative to control; format: cell-based; design: scale not given: the % may be the effect or the level left; summary of the method: as §5
[24] = test system: HeLa; assay: Effect on GADPH mRNA level in human HeLa cells assessed as decrease in VEGF mRNA level at 2.5 to 10 uM after 24 hrs by RT-PCR method; format: cell-based
[25] = test system: MCF7; assay: Cytotoxicity against human MCF7 cells assessed as reduction in cell viability after 72 hrs by MTT assay; format: functional, cell-based
Summary of the method: (§6)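 HeLa and MCF7 cells in log phase were seeded for 24 h, then exposed to a range of ligand concentrations for 72 h. MTT (5 mg/ml stock) was added for 4 h, formazan dissolved in DMSO, and absorbance read at 570 nm. Three independent experiments in triplicate, mean ± SD.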

[26] = test system: HeLa; assay: Cytotoxicity against human HeLa cells assessed as reduction in cell viability after 72 hrs by MTT assay; format: functional, cell-based; summary of the method: as §6

Chain of Telomerase reverse transcriptase (O14746 whole entry): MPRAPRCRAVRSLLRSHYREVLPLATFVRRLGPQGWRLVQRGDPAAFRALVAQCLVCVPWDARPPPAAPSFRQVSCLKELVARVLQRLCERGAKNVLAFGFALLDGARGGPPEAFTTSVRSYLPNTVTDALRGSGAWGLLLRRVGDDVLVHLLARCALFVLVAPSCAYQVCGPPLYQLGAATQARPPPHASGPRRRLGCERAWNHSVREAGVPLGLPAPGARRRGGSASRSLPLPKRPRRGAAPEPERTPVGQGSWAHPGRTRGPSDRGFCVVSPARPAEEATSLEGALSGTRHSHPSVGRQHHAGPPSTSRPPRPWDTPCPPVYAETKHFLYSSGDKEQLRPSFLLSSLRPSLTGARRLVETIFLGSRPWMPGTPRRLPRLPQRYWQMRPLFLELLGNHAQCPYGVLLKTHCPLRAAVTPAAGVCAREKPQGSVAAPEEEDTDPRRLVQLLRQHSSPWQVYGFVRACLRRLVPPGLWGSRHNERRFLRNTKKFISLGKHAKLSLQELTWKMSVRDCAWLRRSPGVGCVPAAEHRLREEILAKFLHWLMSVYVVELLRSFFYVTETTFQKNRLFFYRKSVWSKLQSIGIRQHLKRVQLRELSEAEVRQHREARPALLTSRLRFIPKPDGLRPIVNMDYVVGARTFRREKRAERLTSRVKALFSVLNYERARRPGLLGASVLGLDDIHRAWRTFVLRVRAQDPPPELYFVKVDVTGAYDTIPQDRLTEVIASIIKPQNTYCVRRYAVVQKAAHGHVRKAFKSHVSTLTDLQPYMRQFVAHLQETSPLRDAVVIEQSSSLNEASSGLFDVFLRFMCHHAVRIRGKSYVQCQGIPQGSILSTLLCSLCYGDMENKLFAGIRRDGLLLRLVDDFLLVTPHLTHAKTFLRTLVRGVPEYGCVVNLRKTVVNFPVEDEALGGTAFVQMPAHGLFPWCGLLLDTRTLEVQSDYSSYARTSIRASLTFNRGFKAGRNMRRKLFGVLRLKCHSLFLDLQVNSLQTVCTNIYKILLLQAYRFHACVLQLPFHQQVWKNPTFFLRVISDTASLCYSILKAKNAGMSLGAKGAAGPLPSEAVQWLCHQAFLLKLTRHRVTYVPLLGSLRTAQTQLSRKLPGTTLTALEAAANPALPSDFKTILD

Activity [1]: Active
Activity [2]: Active
Activity [3]: Active
Activity [4]: Active
Activity [5]: Active
Activity [6]: Active
Activity [7]: Active
Activity [8]: Active
Activity [9]: Active
DC50 [10]: 1130 nM
DC50 [11]: 1390 nM
DC50 [12]: 780 nM
DC50 [13]: 6940 nM
ΔTm [14]: 21.3 °C
ΔTm [15]: 9.54 °C
ΔTm [16]: 24.7 °C
ΔTm [17]: 23.3 °C
IC50 [18]: 300 nM
inhibition [18]: Dose-dependent effect
Compound: CN(C)CCCCn1c2ccc(-c3nc4ccc(N5CCN(CCO)CC5)cc4[nH]3)cc2c2cc(-c3nc4ccc(N5CCN(CCO)CC5)cc4[nH]3)ccc21
Activity [19]: 49%
Activity [20]: 71%
Activity [21]: Dose-dependent effect
Activity [22]: Dose-dependent effect
Activity [23]: 68%
Activity [24]: Non-Toxic
Activity [25]: Dose-dependent effect
IC50 ([25]; MCF7, 72 h): 11400 nM
Activity [26]: Dose-dependent effect
IC50 [26]: 8290 nM
